For data set [1], the target named is T1, human sex hormone binding globulin (SHBG) (Homo sapiens, UniProt P04278).
T1 sequence (P04278 30-402): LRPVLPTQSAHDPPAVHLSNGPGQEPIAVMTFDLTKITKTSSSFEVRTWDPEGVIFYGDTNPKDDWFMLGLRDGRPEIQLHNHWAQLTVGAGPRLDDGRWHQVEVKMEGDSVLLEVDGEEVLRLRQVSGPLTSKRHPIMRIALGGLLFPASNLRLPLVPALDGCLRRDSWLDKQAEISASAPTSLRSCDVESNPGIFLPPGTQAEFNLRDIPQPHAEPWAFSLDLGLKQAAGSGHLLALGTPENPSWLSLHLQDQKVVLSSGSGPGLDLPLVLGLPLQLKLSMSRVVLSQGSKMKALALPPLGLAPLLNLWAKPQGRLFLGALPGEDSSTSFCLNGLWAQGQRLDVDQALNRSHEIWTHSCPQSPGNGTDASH
Put plainly: Binding to purified human SHBG. The note with it: size-exclusion HPLC / ITLC. (In gel filtration, larger molecules generally elute earlier.)

The next data set in a line: Stability in PBS. The note with it: PBS/CH3CN 10:1, pH 7.1, ambient temperature, up to 24 h. Type of data set: physicochemical.
In data set [2] the test system is LNCaP human prostate cancer cells. Kind of data set: Uptake and subcellular distribution in LNCaP cells. The note with it: proliferating LNCaP monolayer, 24 h exposure. Type of data set: cell-based.
In another data set the test system is PC-3 cells. Put plainly: Uptake of 8 in PC-3 cells with or without DHT at 4 °C. Type of data set: cell-based, human. The note with it: 0.1 μCi/mL 8, 0.1 μM DHT, 16 h. The gist of the method:
(§1)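 Cells with very low or no AR expression. Non-radioactive DHT competitor was added before the radioiodinated test compound to block AR binding. Cells were grown with the test compound at 4 °C for 16 h and cellular retention was compared with DHT-free cells.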

In another data set the test system is MCF-7 cells. Put plainly: Uptake of 8 in MCF7 cells with or without DHT at 4 °C. The note with it: 0.1 μCi/mL 8, 0.1 μM DHT, 16 h. In kind it is cell-based, human. The gist of the method:
as §1

Data set [3] concerns intraperitoneal NIH:OVCAR-3 xenografts. Put plainly: Biodistribution and imaging of 8 in athymic mice with ip NIH:OVCAR-3 xenografts. In kind it is in vivo, mouse.
For data set [4] the test system is unchanged. Put plainly: Therapy with 8 in OVCAR-3-bearing athymic mice. In kind it is in vivo, mouse.
The nature of data set [5]: Binding and stability in human serum.
Data set [6] in a line: Binding and stability in mouse serum.
Data set [7] can be described thus: Binding and stability in rabbit serum.
The subject of data set [8] is LNCaP human prostate cancer cells. Kind of data set: Cell survival of LNCaP cells. The note with it: 48 h, extracellular concentration 8 μCi/mL. Type of data set: cell-based. In short, it runs like this: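 LNCaP cells plated at 2000 cells/well, allowed to attach for 24 h, then given fresh charcoal–dextran-stripped medium containing radioactive test compound. Survival read by CellTiter-Fluor viability assay or CellTiter 96 AQueous One Solution proliferation assay.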

The subject of data set [9] is intraperitoneal NIH:OVCAR-3 xenografts. Type of data set: in vivo, mouse.
Data set [10] has the same test system. Kind of data set: Fractionated therapy and biodistribution of 13 in OVCAR-3-bearing mice. Type of data set: in vivo, mouse.
Data set [11] is described as follows: Biodistribution of fractionated ip doses of 13 in healthy mice. Type of data set: in vivo, mouse. The note with it: control (healthy) mice.
The mark [12] stands for this setting: cell pellet, six fractionated ip treatments.
The mark [13] stands for this setting: 13 (0.25 mCi) + SHBG therapy group, or SHBG only.

Bounds are passed on as bounds.

With `C[C@]12CCC(=O)C[C@@H]1CC[C@@H]1[C@@H]2CC[C@]2(C)[C@@H](OC(=O)CCC(=O)O[C@H]3C[C@H](n4cc([125I])c(=O)[nH]c4=O)O[C@@H]3CO)CC[C@@H]12` [compound 8, 5-[^125I]Iodo-3′-O-(17β-succinyl-5α-androstan-3-one)-2′-deoxyuridine], the “binding to pure SHBG isolated from human serum” value (from here on “binding to pure SHBG isolated”) in [1] is reported as “bind to pure SHBG isolated from human serum”. Moreover, the “stability in PBS” value in the data set “Stability in PBS” was “stable in PBS”. In [2], the “Bmax (single cell-binding isotherm)” value is listed as 1.4 × 10^−6 pmol/cell. The “effect of DHT competitor on cellular retention” value with PC-3 cells and in the data set on MCF-7 cells was “In neither PC-3 nor MCF-7 cells was the cellular retention of 8 influenced by the presence of competitor” throughout. Besides, in data set [3] (24 h and later after ip administration), the “peritoneal lavage radioactivity associated with OVCAR-3 cells” value is reported as greater than 95%. Further, the uptake in uterus result in data set [3] (72 h after ip administration) is given as “up to 1 % ID/g”. Further, in data set [3] (72 h after ip administration of 45 μCi 8), the “whole body radioactivity associated with the intraperitoneal tumor (ROI)” value is given as 8.3% ± 2.1%. For the same molecule, in data set [3] (72 h after ip injection of 45 μCi 8), the “fraction of lavage radioactivity associated with cancer cells” value is reported as greater than 97%. For the same molecule, the “radioactivity retained in tumors” value in [4] (12 days after the last of six therapeutic doses, decay corrected) was ~ 0.5 % ID/g. Further, the “range of weight” value in data set [4] (setting [12]) lay within 0.012 to 0.781 g. The “average cell pellet weight (g) (SEM)” value in [4] (six fractionated ip treatments) is listed as 0.380(0.111) g. Also, the “^125I bound to DNA as share of total cell-associated radioactivity” value in [4] (tumors 12 days after the last of six doses) is given as 86.8% ± 7.4%. For the same molecule, the “binding to SHBG in human serum” value in [5] was “bind to SHBG in rabbit and human serum”. The intact compound remaining in data set [5] (human serum, after 60 min of incubation) is recorded as greater than 91%; in [7] (rabbit serum, after 60 min of incubation) it was greater than 84%. Further, the “binding to mouse serum” value in data set [6] is recorded as “does not bind to mouse serum”. For the same molecule, the “time in which mouse serum degrades 8 to 1” value in data set [6] (mouse serum, no SHBG) is reported as less than 10 min. Further, the “binding to SHBG in rabbit serum” value in data set [7] is “bind to SHBG in rabbit and human serum”.
Regarding `C[C@]12CCC(=O)C[C@@H]1CC[C@@H]1[C@@H]2CC[C@]2(C)[C@@H](OC(=O)CCC(=O)O[C@H]3C[C@H](n4cc([125I])c(=O)[nH]c4=O)O[C@@H]3COP(=O)(O)O)CC[C@@H]12` [compound 13, 5-[^125I]Iodo-3′-O-(17β-succinyl-5α-androstan-3-one)-2′-deoxyuridin-5′-yl Monophosphate], the “binding to pure SHBG isolated” value in [1] is “bind to pure SHBG isolated from human serum”. Further, the “stability in PBS” value in the data set “Stability in PBS” was “stable in PBS”. The cells dead entry in [8] is reported as “Ninety percent”. For the same molecule, in data set [9] (0.25 mCi dose), the “adverse effects from hematologic data” value is reported as “no overt adverse effects”. The “fold lower radioactivity in blood than in cancer cells” value in [9] (necropsy after bolus dose of 13) is recorded as greater than 2.5 ×. Moreover, the “percent injected dose per gram of tissue, blood” value in data set [10] (OVCAR-3 mice, blood) is given as 0.003(0.0010) percent injected dose per gram of tissue; in data set [11] (blood), 0.001(0.0001) percent injected dose per gram of tissue. Further, the “percent injected dose per gram of tissue, heart” value in [10] (OVCAR-3 mice, heart) was 0.003(0.0004) percent injected dose per gram of tissue; in data set [11] (heart), 0.002(0.0003) percent injected dose per gram of tissue. The “percent injected dose per gram of tissue, kidney” value in data set [10] (OVCAR-3 mice, kidney) is reported as 0.013(0.0063) percent injected dose per gram of tissue; in data set [11] (kidney), 0.005(0.0005) percent injected dose per gram of tissue. Moreover, the “percent injected dose per gram of tissue, large intestine” value is 0.008(0.0009) percent injected dose per gram of tissue in data set [10] (OVCAR-3 mice, large intestine) and 0.005(0.0009) percent injected dose per gram of tissue in data set [11] (large intestine). The “percent injected dose per gram of tissue, liver” value is recorded as 0.017(0.0020) percent injected dose per gram of tissue in [10] (OVCAR-3 mice, liver) and 0.006(0.0005) percent injected dose per gram of tissue in data set [11] (liver). Besides, the “percent injected dose per gram of tissue, lung” value is listed as 0.008(0.0018) percent injected dose per gram of tissue in [10] (OVCAR-3 mice, lung) and 0.004(0.0007) percent injected dose per gram of tissue in [11] (lung). Besides, the “percent injected dose per gram of tissue, small intestine” value is recorded as 0.011(0.0014) percent injected dose per gram of tissue in [10] (OVCAR-3 mice, small intestine) and 0.006(0.0016) percent injected dose per gram of tissue in data set [11] (small intestine). Moreover, the “percent injected dose per gram of tissue, spleen” value in [10] (OVCAR-3 mice, spleen) is 0.043(0.0103) percent injected dose per gram of tissue; in data set [11] (spleen), 0.025(0.0025) percent injected dose per gram of tissue. The “percent injected dose per gram of tissue, stomach” value in [10] (OVCAR-3 mice, stomach) is given as 0.009(0.0010) percent injected dose per gram of tissue; in data set [11] (stomach), 0.007(0.0002) percent injected dose per gram of tissue. Also, the “percent injected dose per gram of tissue, tumor” value in data set [10] (OVCAR-3 mice, tumor) is listed as 2.892(0.5317) percent injected dose per gram of tissue. Further, the “percent injected dose per gram of tissue, uterus” value in [10] (OVCAR-3 mice, uterus) is 0.027(0.0051) percent injected dose per gram of tissue; in data set [11] (uterus), 0.015(0.0011) percent injected dose per gram of tissue. The “median weight” value in data set [10] (setting [12]) is 0.064 g. Besides, the “range of weight” value in data set [10] (setting [12]) fell in the range of 0.044 to 0.076 g. Moreover, the “average retention of ^125I in OVCAR-3 cells” value in [10] (fractionated ip doses) stood at 0.0124 ± 0.0024 cpm/cell. The “radioactivity of surviving cancer cells recovered with DNA” value in data set [10] (fractionated ip doses, TCA precipitation) is “Virtually all radioactivity associated with surviving cancer cells was recovered with DNA”. Besides, the “average cell pellet weight (g) (SEM)” value in data set [10] (six fractionated ip treatments) is on record as 0.061(0.006) g. Also, the “binding to SHBG in human serum” value in data set [5] was “bind to SHBG in rabbit and human serum”. Further, in data set [6], the “binding to mouse serum” value is listed as “appears to bind to some unidentified component of mouse serum”. In data set [7], the “binding to SHBG in rabbit serum” value was “bind to SHBG in rabbit and human serum”.
On to `O=c1[nH]c(=O)n([C@H]2C[C@H](O)[C@@H](COP(=O)(O)O)O2)cc1[125I]` [compound 20, 5-[^125I]Iodo-2′-deoxyuridine-5′-monophosphate], for which, in data set [1], the “binding to pure SHBG isolated” value is listed as “Neither the control reagent 17 nor compound 20, which is the metabolite of 13, binds to SHBG or to any component of analyzed sera”. For the same molecule, the intact compound remaining entry in data set [6] (mouse serum, after 60 min of incubation) was “does not survive incubation in mouse serum”.
On to `CCOC(=O)CCC(=O)O[C@H]1C[C@H](n2cc([125I])c(=O)[nH]c2=O)O[C@@H]1CO` [compound 17, 5-[^125I]Iodo-3′-O-succinyl-2′-deoxyuridine Ethyl Ester], for which the “binding to pure SHBG isolated” value in [1] is recorded as “Neither the control reagent 17 nor compound 20, which is the metabolite of 13, binds to SHBG or to any component of analyzed sera”.

B1: SHBG: Human SHBG (pure, lyophilized), injected ip alone as control or co-injected with 13 (protein, UniProt P04278 30-402, looked up)
Sex hormone-binding globulin: T1 sequence (P04278 30-402)
For B1, in data set [9] (setting [13]), the “hematocrit (Ht)” value came out at 51.4 ± 1.6 and the “hemoglobin (Hb)” value was 11.5 ± 1.3. For the same molecule, the “average weight of solid tumors” value in data set [9] (13 + SHBG or SHBG only) amounted to 1.9 ± 0.8 g.

(Values after publication PMC3941710 (Journal of medicinal chemistry, 2009).)
